Source: ChEMBL document CHEMBL4308880, “Novel monoamine oxidase inhibitors based on the privileged 2-imidazoline molecular framework” (Bioorg Med Chem Lett, 2019)

Key:
[1] = biological target: T1, Amine oxidase [flavin-containing] A (Homo sapiens, UniProt P21397); assay: Inhibition of recombinant human MAOA expressed in insect cell microsomes using kynuramine as substrate preincubated with substrate for 30 mins followed by enzyme addition and measured after 20 mins by fluorescence spectrophotometry
T1 sequence (P21397 whole entry): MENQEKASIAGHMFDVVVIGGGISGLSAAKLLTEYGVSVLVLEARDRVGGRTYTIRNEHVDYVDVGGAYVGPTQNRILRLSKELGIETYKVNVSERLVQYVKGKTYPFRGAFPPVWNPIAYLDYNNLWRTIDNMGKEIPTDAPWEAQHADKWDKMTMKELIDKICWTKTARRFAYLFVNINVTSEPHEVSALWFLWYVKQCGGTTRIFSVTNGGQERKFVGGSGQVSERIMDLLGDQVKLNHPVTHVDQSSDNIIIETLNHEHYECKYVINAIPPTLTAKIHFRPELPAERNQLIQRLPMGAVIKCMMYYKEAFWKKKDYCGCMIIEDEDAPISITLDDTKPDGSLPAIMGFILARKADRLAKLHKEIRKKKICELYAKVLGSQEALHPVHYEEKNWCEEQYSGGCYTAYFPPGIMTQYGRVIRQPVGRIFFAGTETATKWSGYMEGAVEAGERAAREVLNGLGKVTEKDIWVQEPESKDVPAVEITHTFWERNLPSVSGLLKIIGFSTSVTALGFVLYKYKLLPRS
Method in brief: (§1)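 Recombinant human enzyme; kynuramine as substrate for both isoforms. 4-Hydroxyquinoline product read by fluorescence spectrophotometry after alkalization. Rates measured without and with inhibitor at 0.0003–100 µM. IC50 estimated from sigmoidal plots of rate versus log inhibitor concentration. Reported as mean ± standard deviation of triplicate experiments.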

[2] = biological target: T2, Amine oxidase [flavin-containing] B (Homo sapiens, UniProt P27338); assay: Inhibition of recombinant human MAOB expressed in insect cell microsomes using kynuramine as substrate preincubated with substrate for 30 mins followed by enzyme addition and measured after 20 mins by fluorescence spectrophotometry; method in brief: as §1
T2 sequence (P27338 whole entry): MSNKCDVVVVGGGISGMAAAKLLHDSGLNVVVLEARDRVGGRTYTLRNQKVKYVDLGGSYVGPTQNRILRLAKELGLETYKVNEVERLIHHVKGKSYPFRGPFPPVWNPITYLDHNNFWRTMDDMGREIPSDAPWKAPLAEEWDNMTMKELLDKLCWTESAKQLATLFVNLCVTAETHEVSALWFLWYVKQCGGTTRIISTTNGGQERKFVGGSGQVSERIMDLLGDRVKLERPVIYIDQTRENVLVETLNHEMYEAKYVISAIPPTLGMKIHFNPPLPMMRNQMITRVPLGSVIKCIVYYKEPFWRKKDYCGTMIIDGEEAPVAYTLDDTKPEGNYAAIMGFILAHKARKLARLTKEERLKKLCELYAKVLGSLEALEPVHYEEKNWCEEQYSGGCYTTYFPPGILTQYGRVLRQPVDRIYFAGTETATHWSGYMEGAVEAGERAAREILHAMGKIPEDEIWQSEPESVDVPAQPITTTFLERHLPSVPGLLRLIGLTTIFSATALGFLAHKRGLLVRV

[3] = species: Homo sapiens; assay: Selectivity index, ratio of IC50 for recombinant human MAOA expressed in insect cell microsomes to IC50 for recombinant human MAOB expressed in insect cell microsomes
[4] = biological target: T2, Amine oxidase [flavin-containing] B; assay: Reversible inhibition of recombinant human MAO-B expressed in insect cell microsomes assessed as residual activity using kynuramine as substrate at 4 times IC50 concentration preincubated for 15 mins with subsequent dialysis for 24 hrs followed by substrate addition measured after 20 mins by fluorescence spectroscopy relative to control
Method in brief: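 Enzyme preincubated 15 min with inhibitor at 4 × IC50, then dialyzed 24 h. Samples then diluted twofold to 2 × IC50. Kynuramine added and reactions run 20 min. 4-Hydroxyquinoline quantified by fluorescence spectrophotometry. Controls: dialysis with no inhibitor (set as 100%) and dialysis with the irreversible inhibitor (R)-deprenyl.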

[5] = biological target: T2, Amine oxidase [flavin-containing] B; assay: Inhibition of recombinant human MAO-B expressed in insect cell microsomes assessed as residual activity using kynuramine as substrate at 4 times IC50 concentration preincubated for 15 mins measured after 20 mins by fluorescence spectroscopy relative to control
Method in brief: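 Enzyme mixed with inhibitor at 4 × IC50 and incubated 15 min, with no dialysis. Residual activity read with kynuramine by 4-hydroxyquinoline fluorescence and expressed against the dialyzed no-inhibitor control.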

[6] = biological target: T2, Amine oxidase [flavin-containing] B; assay: Competitive inhibition of human MAOB expressed in insect cell microsomes using varying levels of kynuramine as substrate measured after 20 mins by Lineweaver-burk plot analysis
Method in brief: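 Activity recorded at 8 kynuramine concentrations (15–250 µM). Runs done without inhibitor and with five inhibitor levels (¼, ½, ¾, 1 and 1¼ × IC50). Mode of inhibition assigned from Lineweaver-Burk plots.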

[7] = biological target: T1, Amine oxidase [flavin-containing] A; assay: Competitive inhibition of human MAOA using p-trifluoromethyl benzylamine as substrate preincubated with substrate for 5 mins followed by enzyme addition by fluorimetric horseradish peroxidase-Amplex Red-coupled assay

Structure (SMILES)	IC50 [1] [µM]	IC50 [2] [µM]	Ratio IC50 [3]	Activity [4] [%]	Activity [5] [%]	Ki [6] [µM]	Ki [7] [µM]
Cc1nn(Cc2nc(-c3cccc(C4=NCCN4)c3)no2)c(=O)c2ccccc12	62.2	23.9	2.6				
c1cc(C2=NCCN2)cc(-c2noc(-c3cccs3)n2)c1	88.3	1.06	83				
CC1CN=C(c2ccc(-c3noc(-c4ccc(Cl)c(Cl)c4)n3)cc2)N1 (centres undefined)	14.7	0.16	91				
Clc1ccc(-c2noc(-c3ccc(C4=NCCN4)cc3)n2)cc1Cl	1.11	0.012	92				
O=c1ccc(-c2ccccc2)nn1Cc1noc(-c2ccc(C3=NCCN3)cc2)n1	> 100	0.608	> 164				
c1cc(-c2noc(C3CC3)n2)ccc1C1=NCCN1	7.37	4.28	1.7				
COc1cccc(-c2noc(-c3ccc(C4=NCCN4)cc3)n2)c1	12	0.216	55				
CCOc1ccc(-c2n[nH]cc2C2=NCCN2)cc1	> 100	> 100					
c1ccc2c(c1)Oc1nccnc1N1CCN=C21	> 100	> 100					
Clc1ccccc1-c1noc(-c2ccc(C3=NCCN3)cc2)n1	17.1	0.03	570				
Cc1nc(-c2ccc(C3=NCCN3)cc2)no1	41.1	39.7	1				
FC(F)(F)c1cnc2c(c1)Oc1ccccc1C1=NCCN12	32	> 100	< 0.32				
COc1ccc(C2=NCCN2)cc1Cn1ccnc1C	> 100	> 100					
CC(C)c1noc(-c2ccc(C3=NCCN3)cc2)n1	22.5	0.23	97				
COc1ccc(-c2noc(-c3ccc(C4=NCCN4)cc3)n2)cc1OC	> 100	0.756	> 132				
Clc1cccc(-c2nc(-c3cccc(C4=NCCN4)c3)no2)c1	1.39	0.03	46				
c1ccc2oc(C3=NCCN3)cc2c1							17
N#Cc1ccc(C2=NCCN2c2ccc(C(F)(F)F)cn2)cc1	> 100	41.8	> 2.4				

The remaining lines, values ahead:

IC50 [1] [µM]	IC50 [2] [µM]	Ratio IC50 [3]	Activity [4] [%]	Activity [5] [%]	Ki [6] [µM]	Ki [7] [µM]	Structure (SMILES)
> 100	47.6	> 2.1					c1ccc(-c2ccc(-c3noc(-c4ccc(C5=NCCN5)cc4)n3)cc2)cc1
2.31	0.071	32	66	36	0.038		Cc1ccc(-c2nc(-c3ccc(C4=NCCN4)cc3)no2)cc1
55.5	3.64	15					Cc1ccc(Cc2noc(-c3ccc(C4=NCCN4)cc3)n2)cc1
> 100	1.26	> 79					O=c1c2ccccc2cnn1Cc1noc(-c2ccc(C3=NCCN3)cc2)n1
2.77	1.37	2					c1ccc(Oc2ccc(-c3noc(-c4ccc(C5=NCCN5)cc4)n3)cc2)cc1
24.7	0.3	82					Cc1ccc(-c2noc(-c3ccc(C4=NCC(C)N4)cc3)n2)s1 (centres undefined)
> 100	> 100						Cn1ncc2c(c1=O)Oc1ccccc1C1=NCCN12
5.47	0.064	85					Clc1cccc(-c2noc(-c3ccc(C4=NCCN4)cc3)n2)c1
24.6	9.02	2.7					c1ncn(Cc2ccc(-c3noc(-c4ccc(C5=NCCN5)cc4)n3)cc2)n1
> 100	9.98	> 10					c1ccc(OCc2noc(-c3ccc(C4=NCCN4)cc3)n2)cc1
1.57	0.89	1.7					c1csc(-c2noc(-c3ccc(C4=NCCN4)cc3)n2)c1
0.751	0.411	1.8					CC(C)(C)c1ccc(-c2noc(-c3ccc(C4=NCCN4)cc3)n2)cc1
12.4	2.28	5.4					Cn1ccnc1SCc1ccc(-c2noc(-c3ccc(C4=NCCN4)cc3)n2)cc1
> 100	17.2	> 5.8					N#Cc1ccc(C2=NCCN2c2cnccn2)cc1
> 100	18.4	> 5.4					c1ccc(-n2cc(C3=NCCN3)c(-c3cccs3)n2)cc1
147	1.87	78					N#Cc1cccc(C2=NCCN2)c1
